# Laboratory results published in ChEMBL document CHEMBL3297649, “Structure-activity relationships of privileged structures lead to the discovery of novel biased ligands at the dopamine D₂ receptor” (J Med Chem, 2014).
# The source made the active and inactive calls. No cut-off for these calls is given here.
# What was measured:
# [1] = Retention time of the compound by HPLC analysis; format: physicochemical
# Method in brief: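 Reverse-phase C8 column, 0.1% TFA/water vs 0.1% TFA/80% MeOH; 100% A 10 min, 80% B over 2 min, back to 100% A over 10 min; 1 mL/min, detection at 214 nm.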
# D(2) dopamine receptor [2] = molecular target: T1, D(2) dopamine receptor (Homo sapiens, UniProt P14416); experiment: Displacement of [3H]spiperone from human D2L receptor expressed in FlpIn CHO cell membrane after 3 hrs by liquid scintillation counting analysis; format: cell membranes
# T1 sequence (P14416 whole entry): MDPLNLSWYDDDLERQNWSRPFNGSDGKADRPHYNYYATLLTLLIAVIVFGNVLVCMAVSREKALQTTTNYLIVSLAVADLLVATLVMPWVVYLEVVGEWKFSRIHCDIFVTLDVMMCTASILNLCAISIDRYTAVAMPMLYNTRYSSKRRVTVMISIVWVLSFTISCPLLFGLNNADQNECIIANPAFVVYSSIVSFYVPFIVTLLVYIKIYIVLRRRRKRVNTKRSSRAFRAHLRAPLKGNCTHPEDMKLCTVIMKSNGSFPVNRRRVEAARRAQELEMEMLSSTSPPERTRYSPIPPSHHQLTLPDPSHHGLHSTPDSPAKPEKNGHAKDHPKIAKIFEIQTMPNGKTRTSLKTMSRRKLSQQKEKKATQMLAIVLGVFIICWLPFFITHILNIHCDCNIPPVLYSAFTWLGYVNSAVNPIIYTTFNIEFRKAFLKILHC
# Method in brief: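 Membranes from D2L FlpIn CHO cells, 3 μg, with 0.05 nM [3H]spiperone, 100 μM GppNHp and varied competitor in 20 mM HEPES, 100 mM NaCl, 6 mM MgCl2, 1 mM EGTA, 1 mM EDTA, pH 7.4, 3 h at 37 °C. Filtered on GF/B, washed in ice-cold saline, counted by liquid scintillation. Three experiments in duplicate.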
# D(2) dopamine receptor [3] = molecular target: T1, D(2) dopamine receptor; conditions: CHO
# D(2) dopamine receptor [4] = molecular target: T1, D(2) dopamine receptor; conditions: CHO; remark: listed apart in the source
# D(2) dopamine receptor [5] = molecular target: T1, D(2) dopamine receptor; conditions: CHO; remark: listed apart in the source
# D(2) dopamine receptor [6] = molecular target: T1, D(2) dopamine receptor; conditions: CHO; remark: listed apart in the source
# D(2) dopamine receptor [7] = molecular target: T1, D(2) dopamine receptor; experiment: Agonist activity at human D2L receptor expressed in FlpIn CHO cells assessed as induction of ERK1/2 phosphorylation at 10 uM by AlphaScreen assay; format: cell-based
# Method in brief: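 Time-course ERK1/2 phosphorylation screen at 10 μM in FlpIn CHO cells stably expressing human D2L, seeded 50 000 cells/well, serum-starved overnight. Compounds applied at 37 °C over a time course to find peak stimulation time. Stimulation stopped by SureFire lysis, 5 min shaking at room temperature, lysate read by AlphaScreen.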
# D(2) dopamine receptor [8] = molecular target: T1, D(2) dopamine receptor; experiment: Agonist activity at human D2L receptor expressed in FlpIn CHO cells assessed as inhibition of forskolin-stimulated cAMP production treated for 30 mins by AlphaScreen assay; format: functional, cell-based
# D(2) dopamine receptor [9] = molecular target: T1, D(2) dopamine receptor; experiment: Agonist activity at human D2L receptor expressed in FlpIn CHO cells assessed as induction of ERK1/2 phosphorylation by AlphaScreen assay; format: cell-based
# D(2) dopamine receptor [10] = molecular target: T1, D(2) dopamine receptor; experiment: Agonist activity at human D2L receptor expressed in FlpIn CHO cells assessed as inhibition of forskolin-stimulated cAMP production treated for 30 mins by AlphaScreen assay relative to dopamine; format: functional, cell-based
# Method in brief: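 D2L-expressing FlpIn CHO cells grown overnight, then preincubated 45 min in HBSS stimulation buffer (1 mg/mL BSA, 0.5 mM IBMX, 5 mM HEPES, pH 7.4). Agonist and 300 nM forskolin added together for 30 min at 37 °C. Stopped with ice-cold ethanol, dried, lysed in detection buffer; cAMP measured by AlphaScreen. Operational-model fit gives log(τ/KA); n = 4.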
# D(2) dopamine receptor [11] = molecular target: T1, D(2) dopamine receptor; experiment: Agonist activity at human D2L receptor expressed in FlpIn CHO cells assessed as induction of ERK1/2 phosphorylation by AlphaScreen assay relative to dopamine; format: cell-based
# Method in brief: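 FlpIn CHO cells stably expressing human D2L receptor, seeded at 50 000 cells/well, serum-starved overnight. Ligands added at 37 °C for 5−10 min, time set per ligand from prior time-course runs. Lysed in SureFire buffer; phospho-ERK1/2 read by AlphaScreen. Curves fitted to three-parameter logistic; Emax as % of dopamine maximum. Three to four experiments in duplicate.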
# D(2) dopamine receptor [12] = molecular target: T1, D(2) dopamine receptor; experiment: Antagonist activity at human D2L receptor expressed in FlpIn CHO cells assessed as inhibition of dopamine-induced ERK1/2 phosphorylation treated for 30 mins prior to dopamine stimulation for 5 mins by AlphaScreen assay; format: cell-based
# Method in brief: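 D2L-FlpIn CHO cells serum-starved overnight. Compound serial dilutions preincubated 30 min at 37 °C, then 10 nM dopamine added for 5 min. Lysed in SureFire buffer, pERK1/2 read by AlphaScreen. pIC50 is the mean of three to four separate experiments run in duplicate.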
# D(2) dopamine receptor [13] = molecular target: T1, D(2) dopamine receptor; experiment: Competitive antagonist activity at human D2L receptor expressed in FlpIn CHO cells assessed as inhibition of dopamine-induced ERK1/2 phosphorylation treated for 30 mins prior to dopamine stimulation for 5 mins by AlphaScreen assay; format: cell-based
# Method in brief: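 Human D2L FlpIn CHO cells serum-starved overnight. Inhibitor at a range of dilutions for 30 min at 37 °C, then 10 nM dopamine for 5 min. Lysed; phospho-ERK1/2 detected by AlphaScreen. pIC50 taken from inhibition curves; three to four experiments in duplicate.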
# D(2) dopamine receptor [14] = molecular target: T1, D(2) dopamine receptor; conditions: CHO, at 10 µM
# D(2) dopamine receptor [15] = molecular target: T1, D(2) dopamine receptor; experiment: Partial agonist activity at human D2L receptor expressed in FlpIn CHO cells assessed as induction of ERK1/2 phosphorylation by AlphaScreen assay; format: cell-based
# Method in brief: (§1)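 Stable human D2L FlpIn CHO cells serum-starved overnight, then given concentration series of agonist at 37 °C for 5–10 min, the per-compound peak time from time-course runs. Lysed with SureFire buffer and pERK1/2 detected by AlphaScreen. Three-parameter logistic fit gives pEC50; Emax as % of maximal dopamine response. Three to four experiments in duplicate.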
# D(2) dopamine receptor [16] = molecular target: T1, D(2) dopamine receptor; experiment: Partial agonist activity at human D2L receptor expressed in FlpIn CHO cells assessed as induction of ERK1/2 phosphorylation by AlphaScreen assay relative to dopamine; format: cell-based; method in brief: as §1
structure (smiles),measurement,setting,value
Cc1cc(C)c2c(N)c(C(=O)NCCN3CCC(O)(c4ccc(Cl)cc4)CC3)sc2n1,Retention_time,[1],8.06 min
same,Ki,D(2) dopamine receptor [2],0.91 µM
CC(C)(C)OC(=O)NCCCCCN1CCN(c2cccc(Cl)c2Cl)CC1,Retention_time,[1],10.43 min
same,Ki,D(2) dopamine receptor [2],0.0426 µM
same,pKA,D(2) dopamine receptor [3],7.73
same,log(activity),D(2) dopamine receptor [4],0.43
same,pKA,D(2) dopamine receptor [5],7.14
same,log(activity),D(2) dopamine receptor [6],-0.51
CC(C)(C)OC(=O)NCCCN1CCC(O)(c2ccc(Cl)cc2)CC1,Activity,D(2) dopamine receptor [7],inactive
same,Ki,D(2) dopamine receptor [2],1.35 µM
Cc1cc(C)c2c(N)c(C(=O)NCCCCCN3CCN(c4cccc(Cl)c4Cl)CC3)sc2n1,Retention_time,[1],10.13 min
same,Ki,D(2) dopamine receptor [2],0.0112 µM
same,EC50,D(2) dopamine receptor [8],0.0003 µM
same,EC50,D(2) dopamine receptor [9],0.0132 µM
same,Emax,D(2) dopamine receptor [10],50%
same,Emax,D(2) dopamine receptor [11],13%
same,pKA,D(2) dopamine receptor [3],9
same,log(activity),D(2) dopamine receptor [4],-0.06
same,pKA,D(2) dopamine receptor [5],7.9
same,log(activity),D(2) dopamine receptor [6],-0.78
COc1ccccc1N1CCNCC1,Ki,D(2) dopamine receptor [2],4.11 µM
same,IC50,D(2) dopamine receptor [12],> 1 µM
same,pIC50,D(2) dopamine receptor [12]; cho,< 6
same,Kb,D(2) dopamine receptor [13],0.479 µM
same,pKb,D(2) dopamine receptor [13],6.32
same,inhibition,D(2) dopamine receptor [14],Active
COc1ccccc1N1CCN(CCCCCNC(=O)OC(C)(C)C)CC1,Activity,D(2) dopamine receptor [7],inactive
same,Retention_time,[1],10.43 min
same,Ki,D(2) dopamine receptor [2],0.0121 µM
same,EC50,D(2) dopamine receptor [15],0.00143 µM
same,Emax,D(2) dopamine receptor [16],19%
same,pKA,D(2) dopamine receptor [3],7.06
same,log(activity),D(2) dopamine receptor [4],0.19
same,pKA,D(2) dopamine receptor [5],8.77
same,log(activity),D(2) dopamine receptor [6],-0.67
COc1ccccc1N1CCN(CCCCNC(=O)c2sc3nc(OC)c(Cl)c(C)c3c2N)CC1,Retention_time,[1],9.3 min
same,Ki,D(2) dopamine receptor [2],0.0063 µM
same,Kb,D(2) dopamine receptor [13],0.49 µM
same,pKb,D(2) dopamine receptor [13],6.31
COc1ccccc1N1CCN(CCCCCCNC(=O)c2sc3nc(OC)c(Cl)c(C)c3c2N)CC1,Ki,D(2) dopamine receptor [2],0.0006 µM
same,EC50,D(2) dopamine receptor [15],0.00549 µM
same,Emax,D(2) dopamine receptor [16],14%
Cc1cc(C)c2c(N)c(C(=O)NCCCN3CCC(O)(c4ccc(Cl)cc4)CC3)sc2n1,Ki,D(2) dopamine receptor [2],1.7 µM
COc1nc2sc(C(=O)NCCCCCN3CCN(c4cccc(Cl)c4Cl)CC3)c(N)c2c(C)c1Cl,Retention_time,[1],11.66 min
same,Ki,D(2) dopamine receptor [2],0.0155 µM
same,EC50,D(2) dopamine receptor [9],0.0876 µM
same,Emax,D(2) dopamine receptor [10],71%
same,Emax,D(2) dopamine receptor [11],17%
same,Ka,D(2) dopamine receptor [3],58.9 nM
same,pKA,D(2) dopamine receptor [3],6.89
same,log(activity),D(2) dopamine receptor [4],0.28
same,pKA,D(2) dopamine receptor [5],7.1
same,log(activity),D(2) dopamine receptor [6],-0.65
COc1ccccc1N1CCN(CCCCNC(=O)OC(C)(C)C)CC1,Activity,D(2) dopamine receptor [7],inactive
same,Ki,D(2) dopamine receptor [2],0.0189 µM
same,EC50,D(2) dopamine receptor [15],0.0006 µM
same,Emax,D(2) dopamine receptor [16],13%
CC(C)(C)OC(=O)NCCCCN1CCC(O)(c2ccc(Cl)cc2)CC1,Activity,D(2) dopamine receptor [7],inactive
same,Ki,D(2) dopamine receptor [2],2.11 µM
COc1ccccc1N1CCN(CCNC(=O)c2sc3nc(OC)c(Cl)c(C)c3c2N)CC1,Ki,D(2) dopamine receptor [2],0.0483 µM
same,Kb,D(2) dopamine receptor [13],0.355 µM
same,pKb,D(2) dopamine receptor [13],6.45
COc1ccccc1N1CCN(CCCNC(=O)OC(C)(C)C)CC1,Activity,D(2) dopamine receptor [7],inactive
same,Retention_time,[1],7.74 min
same,Ki,D(2) dopamine receptor [2],0.0161 µM
same,EC50,D(2) dopamine receptor [15],0.00039 µM
same,Emax,D(2) dopamine receptor [16],31%
COc1ccccc1N1CCN(CCCNC(=O)c2sc3nc(OC)c(Cl)c(C)c3c2N)CC1,Ki,D(2) dopamine receptor [2],0.0195 µM
same,Kb,D(2) dopamine receptor [13],0.741 µM
same,pKb,D(2) dopamine receptor [13],6.13
Cc1cc(C)c2c(N)c(C(=O)NCCCCCCN3CCC(O)(c4ccc(Cl)cc4)CC3)sc2n1,Retention_time,[1],8.39 min
same,Ki,D(2) dopamine receptor [2],0.975 µM
NCCc1ccc(O)c(O)c1,pKA,D(2) dopamine receptor [5],7.98
same,log(activity),D(2) dopamine receptor [6],0.79
COc1ccccc1N1CCN(CCCCCNC(=O)c2sc3nc(OC)c(Cl)c(C)c3c2N)CC1,Retention_time,[1],9.84 min
same,Ki,D(2) dopamine receptor [2],0.0035 µM
same,EC50,D(2) dopamine receptor [15],0.00269 µM
same,Emax,D(2) dopamine receptor [16],17%
same,pKA,D(2) dopamine receptor [3],7.47
same,log(activity),D(2) dopamine receptor [4],-0.26
same,pKA,D(2) dopamine receptor [5],8.86
same,log(activity),D(2) dopamine receptor [6],-0.65
Clc1cccc(N2CCNCC2)c1Cl,Ki,D(2) dopamine receptor [2],1.16 µM
COc1ccccc1N1CCN(CCCCCNC(=O)c2sc3nc(C)cc(C)c3c2N)CC1,Retention_time,[1],8.89 min
same,Ki,D(2) dopamine receptor [2],0.0091 µM
same,Emax,D(2) dopamine receptor [10],33%
same,pKA,D(2) dopamine receptor [3],8.84
same,log(activity),D(2) dopamine receptor [4],-0.42
CC(C)(C)OC(=O)NCCN1CCC(O)(c2ccc(Cl)cc2)CC1,Activity,D(2) dopamine receptor [7],inactive
same,Retention_time,[1],7.68 min
same,Ki,D(2) dopamine receptor [2],2.75 µM
COc1ccccc1N1CCN(CCCCCCNC(=O)OC(C)(C)C)CC1,Ki,D(2) dopamine receptor [2],0.0748 µM
same,IC50,D(2) dopamine receptor [12],0.00398 µM
same,inhibition,D(2) dopamine receptor [14],Active
Cc1cc(C)c2c(N)c(C(=O)NCCCCN3CCC(O)(c4ccc(Cl)cc4)CC3)sc2n1,Ki,D(2) dopamine receptor [2],2.25 µM
Cc1cc(C)c2c(N)c(C(=O)NCCCCCN3CCC(O)(c4ccc(Cl)cc4)CC3)sc2n1,Ki,D(2) dopamine receptor [2],1.98 µM
CC(C)(C)OC(=O)NCCCCCCN1CCC(O)(c2ccc(Cl)cc2)CC1,Activity,D(2) dopamine receptor [7],inactive
same,Retention_time,[1],8.77 min
same,Ki,D(2) dopamine receptor [2],0.902 µM
CC(C)(C)OC(=O)NCCCCCN1CCC(O)(c2ccc(Cl)cc2)CC1,Activity,D(2) dopamine receptor [7],inactive
same,Ki,D(2) dopamine receptor [2],2.05 µM
OC1(c2ccc(Cl)cc2)CCNCC1,Ki,D(2) dopamine receptor [2],9.09 µM
